According to ChEMBL document CHEMBL4261516, “Design, synthesis and pharmacological evaluation of new 2-oxo-quinoline derivatives containing α-aminophosphonates as potential antitumor agents” (Medchemcomm, 2017):
Calls of active or inactive are those of the source. The rule behind the calls is not given here.

Key:
HepG2 [1] = assay: Induction of apoptosis in human HepG2 cells assessed as viable cells at 10 uM after 24 hrs by annexin V/[…] staining-based fluorescent microscopic method (reference value: 91.31%); type: functional; details: HepG2, 24 h, read-out: Activity
HepG2 [2] = assay: Induction of apoptosis in human HepG2 cells assessed as late apoptotic cells at 8 uM after 24 hrs by annexin V/[…] staining-based fluorescent microscopic method (reference value: 1.91%); type: functional
HepG2 [3] = assay: Induction of apoptosis in human HepG2 cells assessed as cell budding at 10 uM after 24 hrs by acridine orange/ethidium bromide staining-based fluorescent microscopic method; type: functional
Summary of the method: (§1)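 Cells were plated at 5×10^4 cells/mL on sterile cover slips. Medium was replaced with fresh medium containing 10% FBS plus compound. After treatment, cover slips were inverted onto slides with acridine orange/ethidium bromide stain and viewed by fluorescence microscopy.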

HepG2 [4] = assay: Induction of apoptosis in human HepG2 cells assessed as necrotic cells at 8 uM after 24 hrs by annexin V/[…] staining-based fluorescent microscopic method (reference value: 0.28%); type: functional
HepG2 [5] = assay: Induction of apoptosis in human HepG2 cells assessed as early apoptotic cells at 8 uM after 24 hrs by annexin V/[…] staining-based fluorescent microscopic method (reference value: 6.50%); type: functional
L02 = assay: Cytotoxicity against human HL-7702 cells after 48 hrs by MTT assay; type: cell-based; details: L02, 48 h
Summary of the method: (§2)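 HepG2, SK-OV-3, NCI-H460 and HL 7702 lines grown as monolayers in DMEM with 10% FBS plus penicillin/streptomycin at 37 °C, 5% CO2. Exponentially growing cells were seeded and exposed to the indicated concentrations for 48 h. MTT was then added for 4 h at 37 °C, formazan was dissolved in DMSO, and OD was read at 490 nm. Each concentration was run in triplicate wells, with three independent runs per line.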

HepG2 [6] = assay: Induction of apoptosis in human HepG2 cells assessed as upregulation of PARP levels at 8 to 12 uM after 24 hrs by Western blot method; type: functional, cell-based
HepG2 [7] = assay: Induction of apoptosis in human HepG2 cells assessed as pycnosis at 10 uM after 24 hrs by acridine orange/ethidium bromide staining-based fluorescent microscopic method; type: functional, cell-based; summary of the method: as §1
HepG2 [8] = assay: Induction of apoptosis in human HepG2 cells assessed as upregulation of caspase-3 levels at 8 to 12 uM after 24 hrs by Western blot method; type: functional, cell-based
Summary of the method: (§3)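 Treated HepG2 cells were lysed on ice in 1% SDS/Tris-HCl pH 7.5 buffer with EDTA, NaCl, PMSF, leupeptin and trypsin inhibitor, then cleared at 12,000 × g for 5 min. Protein was quantified by BCA, and 40–50 µg was run on 12% SDS-PAGE and blotted to PVDF. Membranes were blocked with 5% milk, incubated with primary antibody overnight at 4 °C and HRP secondary for 1 h. Detection by chemiluminescence with densitometry.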

HepG2 [9] = assay: Cell cycle arrest in human HepG2 cells assessed as accumulation at S phase at 10 uM after 48 hrs by propidium iodide staining-based flow cytometric method (reference value: 30.49%); type: functional
NCI-H460 = assay: Cytotoxicity against human NCI-H460 cells after 48 hrs by MTT assay; type: functional, cell-based; details: NCI-H460, 48 h; summary of the method: as §2
HepG2 [10] = assay: Induction of apoptosis in human HepG2 cells assessed as viable cells at 12 uM after 24 hrs by annexin V/[…] staining-based fluorescent microscopic method (reference value: 91.31%); type: functional; details: HepG2, 24 h, read-out: Activity
HepG2 [11] = assay: Cell cycle arrest in human HepG2 cells assessed as accumulation at S phase at 8 uM after 48 hrs by propidium iodide staining-based flow cytometric method (reference value: 30.49%); type: functional
HepG2 [12] = assay: Induction of apoptosis in human HepG2 cells assessed as upregulation of reactive oxygen species generation at 10 uM by DCFH-DA/DAPI staining-based fluorescence microscopic method; type: functional, cell-based
HepG2 [13] = assay: Cell cycle arrest in human HepG2 cells assessed as accumulation at G2 phase at 12 uM after 48 hrs by propidium iodide staining-based flow cytometric method (reference value: 19.04%); type: functional
SK-OV-3 = assay: Cytotoxicity against human SKOV3 cells after 48 hrs by MTT assay; type: functional, cell-based; details: SK-OV-3, 48 h; summary of the method: as §2
HepG2 [14] = assay: Cell cycle arrest in human HepG2 cells assessed as accumulation at G2/M phase after 48 hrs by propidium iodide staining-based flow cytometric method; type: functional
HepG2 [15] = assay: Induction of apoptosis in human HepG2 cells assessed as early apoptotic cells at 12 uM after 24 hrs by annexin V/[…] staining-based fluorescent microscopic method (reference value: 6.50%); type: functional
HepG2 [16] = assay: Downregulation of CDC25C expression in human HepG2 cells after 48 hrs by Western blot method; type: functional, cell-based
HepG2 [17] = assay: Upregulation of p53 expression in human HepG2 cells after 48 hrs by Western blot method; type: functional, cell-based
HepG2 [18] = assay: Induction of apoptosis in human HepG2 cells assessed as increase in release of mitochondrial cytochrome c into cytosol at 8 to 12 uM after 24 hrs by Western blot method; type: functional, cell-based; summary of the method: as §3
HepG2 [19] = assay: Induction of apoptosis in human HepG2 cells assessed as increase in intracellular calcium release at 10 uM after 24 hrs by Fluo-3 AM dye-based fluorescence microscopic method
HepG2 [20] = assay: Cytotoxicity against human HepG2 cells after 48 hrs by MTT assay; type: functional, cell-based; details: HepG2, 48 h; summary of the method: as §2
HepG2 [21] = assay: Disruption of mitochondrial membrane potential in human HepG2 cells at 10 uM after 12 hrs by JC1 staining-based fluorescent microscopic method; type: functional, cell-based
HepG2 [22] = assay: Induction of apoptosis in human HepG2 cells assessed as necrotic cells at 12 uM after 24 hrs by annexin V/[…] staining-based fluorescent microscopic method (reference value: 0.28%); type: functional
HepG2 [23] = assay: Cell cycle arrest in human HepG2 cells assessed as accumulation at S phase at 12 uM after 48 hrs by propidium iodide staining-based flow cytometric method (reference value: 30.49%); type: functional
HepG2 [24] = assay: Induction of apoptosis in human HepG2 cells assessed as late apoptotic cells at 10 uM after 24 hrs by annexin V/[…] staining-based fluorescent microscopic method (reference value: 1.91%); type: functional
HepG2 [25] = assay: Cell cycle arrest in human HepG2 cells assessed as accumulation at G1 phase at 10 uM after 48 hrs by propidium iodide staining-based flow cytometric method (reference value: 50.47%); type: functional
HepG2 [26] = assay: Downregulation of CDK1 expression in human HepG2 cells after 48 hrs by Western blot method; type: functional, cell-based
HepG2 [27] = assay: Induction of apoptosis in human HepG2 cells assessed as upregulation of caspase-9 levels at 8 to 12 uM after 24 hrs by Western blot method; type: functional, cell-based; summary of the method: as §3
HepG2 [28] = assay: Induction of apoptosis in human HepG2 cells assessed as late apoptotic cells at 12 uM after 24 hrs by annexin V/[…] staining-based fluorescent microscopic method (reference value: 1.91%); type: functional
HepG2 [29] = assay: Cell cycle arrest in human HepG2 cells assessed as accumulation at G1 phase at 8 uM after 48 hrs by propidium iodide staining-based flow cytometric method (reference value: 50.47%); type: functional
HepG2 [30] = assay: Induction of apoptosis in human HepG2 cells assessed as downregulation of Bcl-2 levels at 8 to 12 uM after 24 hrs by Western blot method; type: functional, cell-based; summary of the method: as §3

SMILES: CCOP(=O)(Cc1ccc(/N=C/c2cc3cc(C)ccc3[nH]c2=O)cc1)OCC
- viability at 10 µM (HepG2 [1]): 56.3%
- Activity (HepG2 [2]): 15.49%
- Activity (HepG2 [3]): Active
- Activity (HepG2 [4]): 2.9%
- Activity (HepG2 [5]): 19.08%
- IC50 (L02): > 100 µM
- Activity (HepG2 [6]): Active
- Activity (HepG2 [7]): Active
- Activity (HepG2 [8]): Active
- Activity (HepG2 [9]): 29.16%
- IC50 (NCI-H460): 39 µM
- viability at 12 µM (HepG2 [10]): 44.5%
- Activity (HepG2 [11]): 30.01%
- Activity (HepG2 [12]): Active
- Activity (HepG2 [13]): 46.77%
- IC50 (SK-OV-3): 34.8 µM
- Activity (HepG2 [14]): Dose-dependent effect
- Activity (HepG2 [15]): 43.07%
- Activity (HepG2 [16]): Dose-dependent effect
- Activity (HepG2 [17]): Dose-dependent effect
- Activity (HepG2 [18]): Active
- Activity (HepG2 [19]): Active
- IC50 (HepG2 [20]): 9.99 µM
- Activity (HepG2 [21]): Active
- Activity (HepG2 [22]): 0.57%
- Activity (HepG2 [23]): 27.49%
- Activity (HepG2 [24]): 9.24%
- Activity (HepG2 [25]): 33.91%
- Activity (HepG2 [26]): Dose-dependent effect
- Activity (HepG2 [27]): Active
- Activity (HepG2 [28]): 11.83%
- Activity (HepG2 [29]): 35.31%
- Activity (HepG2 [30]): Active
